The data set in a line: Toxicity liver stage against HepG2, at 10uM. It counts as cell-based. Further details: test concentration 10 uM, cell line HepG2-A16-CD81EGFP. The conditions noted are these: human, HepG2-A16-CD81EGFP cells; read-out: INHIBITION
In a few lines: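 Uninfected HepG2-A16-CD81EGFP cells, 3 × 10^3 per well, 1536-well, plated on prespotted compound at 10 μM final, parasite-free screening media added to match infected plates; puromycin 10 μM positive, DMSO 0.5% negative; run in parallel with 48 h PbLuc assay at 37 °C, 5% CO2; viability by CellTiter-Glo luminescence, normalized to controls.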

Regarding `CNc1nc2c(s1)C(c1ccccc1F)CC(=O)N2` (stereo unspecified), the cytotoxicity at 10 µM is 4.43%.

For the compound `CCc1nnc2n1CCN(C(C(=O)NC1CC1)c1ccccc1)C2` (stereo unspecified), the cytotoxicity at 10 µM was -7.07%.

`CN(Cc1ccsc1)C(=O)Nc1ccc(S(=O)(=O)N(C)C)cc1`: the cytotoxicity at 10 µM is 2.23%.

As to `Cc1cc(CN(C)C(=O)CN2CC3(CCNCC3)OC2=O)n(C)n1`, the cytotoxicity at 10 µM worked out at 9.81%.

As for `c1cnc(-c2nc(CN3CCn4c(nnc4C4CC4)C3)cs2)nc1`, the cytotoxicity at 10 µM was -6.93%.

Regarding `CCc1nc(C)ncc1C(=O)N1CCOC(c2nc(C)n[nH]2)C1` (stereo unspecified), the cytotoxicity at 10 µM is -7.88%.

Take `CCCc1nnsc1C(=O)NCC(O)c1ccoc1` (stereo unspecified): the cytotoxicity at 10 µM stood at 4.25%.

With `CNc1cc(C)nc(-c2cc(NCCO)nc3[nH]ccc23)n1`, the cytotoxicity at 10 µM worked out at 5.85%.

For the compound `COC(=O)CCNC(=O)C1CC(=O)N(C2CCCC2)C1` (stereo unspecified), the cytotoxicity at 10 µM was -22.9%.

In the case of `O=C(O)CCn1nc(C(F)(F)F)c(Cl)c1C1CC1`, the cytotoxicity at 10 µM is 8.63%.

As to `COc1c(CNCC(=O)N2CCN(C)CC2)c(C(C)C)nn1C`, the cytotoxicity at 10 µM amounted to 7.45%.

In the case of `COc1ccc(Br)cc1SCCS(C)(=O)=O`, the cytotoxicity at 10 µM came out at 2.71%.

For the compound `Cc1cc(S(=O)(=O)N2C[C@H](C3CC3)[C@@H](N)C2)c(C)s1`, the cytotoxicity at 10 µM was -2.36%.

Regarding `Cc1csc(N2CCN(C(=O)Cc3cccs3)CC2)n1`, the cytotoxicity at 10 µM was -23.3%.

As for `CN(C)C(=O)c1cc2c(s1)CCN(C(=O)CCCN1CCCCC1)C2`, the cytotoxicity at 10 µM is -41.4%.

Take `Cc1nc(CNCc2c(C)nn(C)c2N2CCOCC2)cs1`: the cytotoxicity at 10 µM is -7.44%.

As for `CC(C)=CCN1CCN(C(=O)COc2ccccc2)[C@H]2CS(=O)(=O)C[C@H]21`, the cytotoxicity at 10 µM is -1.64%.

Take `CC(=O)c1cc(CC(=O)N2CCN(S(=O)(=O)c3ccccc3)CC2)cs1`: the cytotoxicity at 10 µM was -0.943%.

On to `CCC(CC)C(CNC(=O)Nc1ccc(OC)cc1)N1CCOCC1` (stereo unspecified), for which the cytotoxicity at 10 µM is -2.86%.

Regarding `COc1ccccc1S(=O)(=O)N1CC(N(C)C)Cc2ccccc21` (stereo unspecified), the cytotoxicity at 10 µM was 0.243%.

With `CC(C)(C)C(=O)NC(c1nccs1)C1CCN(CC2CCCCC2)CC1` (stereo unspecified), the cytotoxicity at 10 µM worked out at 6.5%.

`CCOc1cc(C(=O)N(C)C)ccc1NC(=O)c1ccsc1`: the cytotoxicity at 10 µM is -0.587%.

`O=C(O)c1ccnc(SCC(=O)c2ccccc2)c1`: the cytotoxicity at 10 µM was -3.78%.

For the compound `CC(C)CCn1cc(C(C(=O)O)N2CCC(N3CCSCC3)CC2)cn1` (stereo unspecified), the cytotoxicity at 10 µM was -1.09%.

Consider `OC(c1ccccc1)c1cn(C2CCN(Cc3nccs3)CC2)nn1` (stereo unspecified), for which the cytotoxicity at 10 µM worked out at 7.44%.

For the compound `Clc1ccccc1-c1nc(CNC2CCc3ncnn3C2)cs1` (stereo unspecified), the cytotoxicity at 10 µM is -4.28%.

As to `Cc1csc(C2CCCCN2C(=O)COCc2nc(C)no2)n1` (stereo unspecified), the cytotoxicity at 10 µM turned out to be 1.09%.

Consider `CN(C)c1cc2c(nn1)CCN(C(=O)c1ccc(-n3cccn3)nc1)C2`, for which the cytotoxicity at 10 µM was -1.86%.

On to `Cc1cc(C(=O)N2CCCC(c3noc(C)n3)C2)[nH]n1` (stereo unspecified), for which the cytotoxicity at 10 µM is -6.67%.

On to `O=C(N1CCCO1)[C@]12COC[C@H]1CN(Cc1nccs1)C2`, for which the cytotoxicity at 10 µM was determined as 9.31%.

As to `CC(C)(C)c1n[nH]c(C2CN(Cc3nnc(C4CCC4)o3)CCO2)n1` (stereo unspecified), the cytotoxicity at 10 µM is -8.24%.

Regarding `CN(CC(=O)NC(C)(C)C)C(=O)C1CC(c2cccc(F)c2)=NO1` (stereo unspecified), the cytotoxicity at 10 µM came out at 19.5%.

Turning to `Cc1c(C(=O)N2CCC(O)(CN(C)C)C2)c2ccccc2n1C` (stereo unspecified), the cytotoxicity at 10 µM was determined as 3.49%.

Turning to `Fc1ccccc1OCCc1cc(C2CCNC2)n[nH]1` (stereo unspecified), the cytotoxicity at 10 µM is -26.8%.

With `COCCN1CCC2(CC1)CC(N1CCOCC1)c1ccc(C)cc12` (stereo unspecified), the cytotoxicity at 10 µM is -106%.

For the compound `O=C(CCCc1ccccc1)N1CCCC(n2cncn2)C1` (stereo unspecified), the cytotoxicity at 10 µM is -18.3%.

On to `CCCn1ncc(C(=O)NC2CCN(CC3CCCO3)CC2)c1C` (stereo unspecified), for which the cytotoxicity at 10 µM is -2.43%.

With `COC(=O)c1sccc1S(=O)(=O)N1CCC(Oc2cccnn2)CC1`, the cytotoxicity at 10 µM was -4.82%.

Consider `CCc1n[nH]c(C2CN(CC(=O)NCCc3ccsc3)CCO2)n1` (stereo unspecified), for which the cytotoxicity at 10 µM is -11%.

On to `O=C1NCCCCC1Sc1ccc(F)c(F)c1` (stereo unspecified), for which the cytotoxicity at 10 µM is 5.58%.

For the compound `O=C(c1cccs1)N1CCCC(c2cc(C(F)F)n3ncnc3n2)C1` (stereo unspecified), the cytotoxicity at 10 µM was -23.4%.

`NC(=O)c1ccn(COc2ccccc2Cl)n1`: the cytotoxicity at 10 µM was 2.96%.

Take `O=C(CC1CC1)N1C[C@H]2CN(CC3CC3)C(=O)[C@H]2C1`: the cytotoxicity at 10 µM was determined as 3.91%.

Take `Cc1cc2[nH]c(=O)oc2cc1S(=O)(=O)N1CCC(N2CCCC2=O)CC1`: the cytotoxicity at 10 µM came out at 1.54%.

Take `CC(C)CCN1CCc2c(C(=O)N(C)Cc3ccccn3)nn(C)c2C1`: the cytotoxicity at 10 µM is -0.449%.

As to `CCN(CC)C(=O)CNC(=O)c1ccc(-c2ccsc2)nc1C`, the cytotoxicity at 10 µM was determined as 22.9%.

As for `CCC1(CC)C(=O)NC(=O)N=C1Nc1ccc(C)cc1`, the cytotoxicity at 10 µM was -6.34%.

On to `CN1CC2(CCN(Cc3cc(Cl)ccc3OCC(=O)O)CC2)OC1=O`, for which the cytotoxicity at 10 µM was 1.6%.

As for `COc1ccc(CN(C)[C@@H]2CN(C(=O)c3cccs3)C[C@H]2O)cc1`, the cytotoxicity at 10 µM was -0.619%.

In the case of `CCN1CC2(CCC1=O)CCN(Cc1cccc(C#N)c1)CC2`, the cytotoxicity at 10 µM was -1.1%.

As for `CC(C)CN1C(=O)CO[C@@H]2CN(C(=O)C3CCOCC3)C[C@H]21`, the cytotoxicity at 10 µM was -88.1%.

For the compound `CC(C)n1ncc2c1NC(=O)C(C#N)C21CCCC1` (stereo unspecified), the cytotoxicity at 10 µM is -4.1%.

In the case of `O=C(NCc1nc(NC2CCCC2)c2cc(Cl)ccc2n1)c1ccoc1`, the cytotoxicity at 10 µM was -2.99%.

With `COc1cccc(-n2cc(CN(C)Cc3ccnc(C(C)C)n3)cn2)c1`, the cytotoxicity at 10 µM is -1.29%.

In the case of `CCN(c1ccc(C(=O)N2CCC(C(N)=O)CC2)cc1)S(=O)(=O)CC`, the cytotoxicity at 10 µM was 11.6%.

In the case of `Cc1cnn(CC2CCCN2C(=O)CCc2ccc3c(c2)OCO3)c1` (stereo unspecified), the cytotoxicity at 10 µM is -19%.

`CC(C)OCCN1CCN(C(=O)c2cccc(-n3cccn3)n2)CC1`: the cytotoxicity at 10 µM was -3.88%.

`Cc1ccc(C(=O)N2CCN(CCCSCC#N)CC2)o1`: the cytotoxicity at 10 µM was -11.1%.

Regarding `CC(=O)Nc1ccc(S(=O)(=O)Nc2c(F)cccc2F)cc1`, the cytotoxicity at 10 µM worked out at 12.6%.

With `CN(C)CCN(Cc1ccccc1)C(=O)C1=NNC(=O)CC1`, the cytotoxicity at 10 µM is -6.49%.

Regarding `CN1CCN(C(=O)c2ccc(Cn3cc(Br)cn3)cc2)CC1`, the cytotoxicity at 10 µM was -3.7%.

Turning to `COCC(=O)N1CCC2(COCc3cnc(N4CCOCC4)nc32)C1` (stereo unspecified), the cytotoxicity at 10 µM was -65%.

Regarding `CCc1ccc(CN2CCN(C)c3ncccc3C2)o1`, the cytotoxicity at 10 µM worked out at 3.78%.

`O=C(C1CCS(=O)(=O)CC1)N1C[C@@H]2CC[C@H]1CN(Cc1ccccc1)C2`: the cytotoxicity at 10 µM was -2.22%.

Consider `COc1ccc2[nH]cc(-c3ccnc(NC4CCCC4)n3)c2c1`, for which the cytotoxicity at 10 µM is -6.33%.

`CCS(=O)(=O)N1CCc2c(nc(C3CCCN3)nc2NC)C1` (stereo unspecified): the cytotoxicity at 10 µM is -10.2%.

In the case of `Cc1ccc(NCCCNC(=O)NCC2CCS(=O)(=O)C2)nc1` (stereo unspecified), the cytotoxicity at 10 µM was found to be 17.2%.

As to `CCc1nc(CCNc2ncccn2)sc1C`, the cytotoxicity at 10 µM was determined as 14.4%.

For `CCC(CC)C(=O)c1c[nH]c(C(=O)N2CCN(c3ccccc3)CC2)c1`, the cytotoxicity at 10 µM is 14.7%.

For `CN1C(=O)Cc2cc(-c3csc(CCN4CCOC4=O)n3)ccc21`, the cytotoxicity at 10 µM is -11.5%.

With `CCSCCN1CCCN(S(C)(=O)=O)CC1`, the cytotoxicity at 10 µM is -2.75%.
